Source: ChEMBL document CHEMBL3091397, “Structural effects on persister control by brominated furanones” (Bioorg Med Chem Lett, 2013)
Activity calls are given as the source filed them. The rule behind the calls is not given here.

Assays:
Vibrio harveyi [1] = assay: Toxicity in Vibrio harveyi ATCC BAA-1118 assessed as effect on cell viability after 1.5 hrs by bioluminescence assay; type: organism-based
Summary of the method: (§1)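 V. harveyi BB886 QS reporter was exposed to furanones at various concentrations in the bioluminescence assay. Viable cells were counted as CFU after treatment.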

Vibrio harveyi [2] = assay: Inhibition of AHL-mediated quorum sensing in Vibrio harveyi ATCC BAA-1118 after 1.5 hrs by bioluminescence assay
Summary of the method: (§2)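 V. harveyi BB886 reporter, which emits light in response to extracellular AHL, was incubated with or without furanone at various concentrations (Surette method, modified). Bioluminescence was normalized to viable CFU to give relative bioluminescence versus untreated.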

Pseudomonas aeruginosa [3] = assay: Antibacterial activity against Pseudomonas aeruginosa PAO1 assessed as viability of persister cells at 2 ug/mL after 2 hrs
Vibrio harveyi [4] = assay: Toxicity in Vibrio harveyi ATCC BAA-1118 assessed as effect on cell viability up to 60 ug/mL after 1.5 hrs by bioluminescence assay; type: organism-based; summary of the method: as §1
Vibrio harveyi [5] = assay: Inhibition of AHL-mediated quorum sensing in Vibrio harveyi ATCC BAA-1118 up to 60 ug/mL after 1.5 hrs by bioluminescence assay; summary of the method: as §2
Pseudomonas aeruginosa [6] = assay: Antibacterial activity against Pseudomonas aeruginosa PAO1 assessed as viability of persister cells at 200 ug/mL after 3.5 hrs; type: functional, organism-based
Summary of the method: (§3)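 Isolated PAO1 persisters were given furanone at 2 µg/mL for 2 h. A portion of each sample then received 200 µg/mL ciprofloxacin for 3.5 h. Surviving persisters were counted as CFU.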

Pseudomonas aeruginosa [7] = assay: Antibacterial activity against Pseudomonas aeruginosa PAO1 assessed as viability of persister cells at 2 ug/mL after 2 hrs; type: functional
Summary of the method: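 Persisters isolated from P. aeruginosa PAO1 per an earlier protocol, exposed to furanone for 2 h. Viability was counted as CFU by plating on LB agar immediately after treatment.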

Pseudomonas aeruginosa [8] = assay: Potentiation of ciprofloxacin-induced antibacterial activity against Pseudomonas aeruginosa PAO1 assessed as persister cells at 2 ug/mL after 3.5 hrs; type: functional, organism-based; summary of the method: as §3
Vibrio harveyi [9] = assay: Inhibition of AHL-mediated quorum sensing in Vibrio harveyi ATCC BAA-1118 at 30 ug/mL after 1.5 hrs by bioluminescence assay; summary of the method: as §2
Vibrio harveyi [10] = assay: Toxicity in Vibrio harveyi ATCC BAA-1118 assessed as effect on cell viability at 30 ug/mL after 1.5 hrs by bioluminescence assay; type: organism-based; summary of the method: as §1
Vibrio harveyi [11] = assay: Inhibition of AHL-mediated quorum sensing in Vibrio harveyi ATCC BAA-1118 at 10 ug/mL after 1.5 hrs by bioluminescence assay relative to control; summary of the method: as §2
Vibrio harveyi [12] = assay: Toxicity in Vibrio harveyi ATCC BAA-1118 assessed as effect on cell viability up to 10 ug/mL after 1.5 hrs by bioluminescence assay; type: organism-based; summary of the method: as §1
Pseudomonas aeruginosa [13] = assay: Potentiation of ciprofloxacin-induced antibacterial activity against Pseudomonas aeruginosa PAO1 assessed as sensitive persister cells at 2 ug/mL after 3.5 hrs; type: functional; summary of the method: as §3
Vibrio harveyi [14] = assay: Inhibition of AHL-mediated quorum sensing in Vibrio harveyi ATCC BAA-1118 at 0.5 ug/mL after 1.5 hrs by bioluminescence assay relative to control; summary of the method: as §2

inhibition (Vibrio harveyi [2])	Structure (SMILES)	Activity (Vibrio harveyi [1])	Activity (Pseudomonas aeruginosa [3])	Activity (Pseudomonas aeruginosa [7])	also measured
inactive	CC1=CC(=O)OC1=O	Non-toxic	inactive		
Dose-dependent effect	CC1=CC(=C(Br)Br)OC1=O			inactive	Activity (Pseudomonas aeruginosa [8]): Active; inhibition (Vibrio harveyi [9]): Active; Activity (Vibrio harveyi [10]): Toxic; inhibition (Vibrio harveyi [11]): 100%; Activity (Vibrio harveyi [12]): Non-toxic

The remaining lines, values behind:

Structure (SMILES)	inhibition (Vibrio harveyi [2])	Activity (Vibrio harveyi [1])	Activity (Pseudomonas aeruginosa [3])	Activity (Pseudomonas aeruginosa [7])	also measured
COC1=CC(=O)OC1			inactive		Activity (Vibrio harveyi [4]): Non-toxic; inhibition (Vibrio harveyi [5]): inactive
CC1=C(Br)C(Br)(C(Br)Br)OC1=O (stereo unspecified)	inactive	Non-toxic	Active		
O=C(O)c1cn(C2CC2)c2cc(N3CCNCC3)c(F)cc2c1=O					Activity (Pseudomonas aeruginosa [6]): inactive
O=C1O/C(=C\Br)C(Br)=C1CBr	Active	Non-toxic	Active		
CC1=C(Br)C(C(Br)Br)OC1=O (stereo unspecified)	inactive	Non-toxic		64.6%	Activity (Pseudomonas aeruginosa [13]): 99.99%
O=C1OC(=C(Br)Br)C=C1C(Br)Br		Non-toxic	Active		inhibition (Vibrio harveyi [14]): 55.9%
O=C1OC(=C(Br)Br)C=C1CBr		Non-toxic		inactive	Activity (Pseudomonas aeruginosa [8]): Active; inhibition (Vibrio harveyi [14]): 91.2%
